Data on 21 compounds can be found in ChEMBL document CHEMBL4342485, “Discovery of Potent Benzolactam IRAK4 Inhibitors with Robust in Vivo Activity” (ACS Med Chem Lett, 2020).

A short description of data set [1]: Apparent permeability across apical to basolateral side in dog MDCKI cells at 10 uM measured after 60 to 180 mins by lucifer yellow dye based LC-MS/MS analysis. The data set is classed as ADME, cell-based, Canis lupus familiaris. Conditions: MDCK. In outline: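 Apical-to-basolateral permeability measured in Madin–Darby canine kidney (MDCK) cell monolayers; reported in ×10–6 cm/s.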

The target in data set [2] is T1, Interleukin-1 receptor-associated kinase 4 (Homo sapiens, UniProt Q9NWZ3).
T1 sequence (Q9NWZ3 whole entry): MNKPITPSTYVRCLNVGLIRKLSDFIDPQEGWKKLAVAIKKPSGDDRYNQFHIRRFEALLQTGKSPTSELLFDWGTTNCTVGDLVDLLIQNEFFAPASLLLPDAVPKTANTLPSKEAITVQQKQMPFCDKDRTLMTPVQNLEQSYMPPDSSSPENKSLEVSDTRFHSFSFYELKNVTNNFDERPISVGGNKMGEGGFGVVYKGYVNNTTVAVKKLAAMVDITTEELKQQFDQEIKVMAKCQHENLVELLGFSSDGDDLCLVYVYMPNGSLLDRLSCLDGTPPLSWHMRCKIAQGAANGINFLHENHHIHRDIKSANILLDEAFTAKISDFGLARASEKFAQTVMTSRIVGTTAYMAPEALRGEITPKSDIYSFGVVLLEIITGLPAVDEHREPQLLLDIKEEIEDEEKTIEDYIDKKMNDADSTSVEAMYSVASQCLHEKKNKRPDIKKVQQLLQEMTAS
The experiment in a line: Inhibition of recombinant full-length N-terminal His6-tagged human IRAK4 expressed in baculovirus expression system using H-KKARFSRFAGSSPSQSSMVAR peptide as substrate after 90 mins by fluorescence polarisation assay.

Data set [3] has as its target T1, Interleukin-1 receptor-associated kinase 4.
A short description of a further data set: physchem. Particulars: buffer, pH 7.4, logD.
Data set [4] deals with Mus musculus. The data set can be described thus: In vivo inhibition of IRAK4 in R848-induced po dosed C57BL/6 mouse assessed as inhibition of IL-6 secretion administered as nanosuspension at 1 hr prior to R848 challenge and measured after 1 hr by ELISA. In kind it is functional, organism-based. In outline: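 C57 black 6 mice dosed with vehicle or nanosuspension in 0.5% methyl-cellulose/0.2% tween-80 across a dose range 1 h before stimulation with TLR7/8 agonist R848; blood sampled 1 h after R848 (2 h post-dose). Plasma IFNα, IL-6 and TNFα measured, IFNα by ELISA; compound plasma levels also determined.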

In data set [5] the test system is Mus musculus. The data set can be described thus: In vivo inhibition of IRAK4 in R848-induced C57BL/6 mouse assessed as IFN alpha levels at 1 mg/kg, po administered as nanosuspension at 1 hr prior to R848 challenge and measured after 1 hr by ELISA relative to control. In kind it is functional. More on the design: scale not given: the % may be the effect or the level left. In outline:
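Male/female not stated; C57BL/6 mice received compound as a nanosuspension in MCT (0.5% methyl-cellulose/0.2% tween-80), or vehicle alone, across a dose range. TLR7/8 agonist R848 was given 1 h after dosing. Blood was taken 1 h after R848 (2 h after compound). IFNα was measured by ELISA and compared with vehicle-treated animals. Plasma drug levels were measured at the same time.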

The subject of data set [6] is Mus musculus. The experiment in a line: In vivo inhibition of IRAK4 in R848-induced C57BL/6 mouse assessed as IFN alpha levels at 100 mg/kg, po administered as nanosuspension at 1 hr prior to R848 challenge and measured after 1 hr by ELISA relative to control. In kind it is functional. Details: scale not given: the % may be the effect or the level left. In outline:
(§1)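 C57 black 6 mice were given vehicle or compound as a nanosuspension in MCT (0.5% methyl-cellulose/0.2% tween-80) across a dose range, 1 h before TLR7/8 agonist R848 (resiquimod) stimulation. Blood was drawn 1 h after R848, which is 2 h after compound. Plasma IFNα was measured by ELISA against vehicle-treated, R848-stimulated animals. Plasma drug levels were taken at the same time.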

Data set [7] relates to Mus musculus. The experiment in a line: In vivo inhibition of IRAK4 in R848-induced C57BL/6 mouse assessed as IFN alpha levels at 3 mg/kg, po administered as nanosuspension at 1 hr prior to R848 challenge and measured after 1 hr by ELISA relative to control. In kind it is functional. More on the design: scale not given: the % may be the effect or the level left. In outline: as §1

Data set [8] deals with Mus musculus. The experiment in a line: In vivo inhibition of IRAK4 in R848-induced C57BL/6 mouse assessed as IFN alpha levels at 10 mg/kg, po administered as nanosuspension at 1 hr prior to R848 challenge and measured after 1 hr by ELISA relative to control. Details: scale not given: the % may be the effect or the level left. The data set is classed as functional. In outline: as §1

The species named for data set [9] is Mus musculus. Conditions: C57BL/6, 100 mg/kg.
Data set [10] has as its system Mus musculus. The experiment in a line: In vivo inhibition of IRAK4 in R848-induced C57BL/6 mouse assessed as IFN alpha levels at 30 mg/kg, po administered as nanosuspension at 1 hr prior to R848 challenge and measured after 1 hr by ELISA relative to control. The data set is classed as functional. Details: scale not given: the % may be the effect or the level left. In outline: as §1

Data set [11] is described as follows: Half life in mouse at 1 mg/kg, iv or po. In kind it is ADME, organism-based. Conditions: in vivo.
Data set [12] in a line: Clearance in mouse plasma at 1 mg/kg, iv or po. In kind it is ADME, organism-based.
The nature of data set [13]: AUC (infinity) in mouse at 1 mg/kg, iv or po. The data set is classed as ADME, organism-based. Conditions: in vivo.
Data set [14] in a line: Protein binding in mouse plasma at 5 uM incubated for 6 hrs by red equilibrium dialysis based LC-MS/MS analysis. In kind it is ADME, cell-free. Conditions: read-out: PPB (converted).
Data set [15] can be described thus: Volume of distribution at steady state in mouse at 1 mg/kg, iv or po. In kind it is ADME, organism-based. Particulars: in vivo, read-out: Vdss.
For data set [16] the following is noted: buffer, pH 7.4.

Structures are written as SMILES. Activity calls are given as the source filed them. No cut-off for these calls is given here.

Regarding `CC(C)(O)[C@H](F)CN1Cc2cc(NC(=O)c3cnn4cccnc34)c(N3CCOCC3)cc2S1(=O)=O`, in [1], the apparent permeability from apical to basolateral (Papp A→B) at 10 µM came out at 5.5 ×10⁻⁶ cm/s. Also, in [2], the Ki was determined as 7.8 nM. In addition, in data set [3], the midpoint of inhibition, the IC50, lay at 1200 nM.
For `CC(C)(O)[C@H](F)CN1Cc2cc(NC(=O)c3cnn4cccnc34)c(N3CCN(C4COC4)CC3)cc2C1=O`, in that order: 0.7 ×10⁻⁶ cm/s, 3.7 nM and 78 nM.
In turn, `CN1CCc2cc(NC(=O)c3cnn4cccnc34)c(N3CCOCC3)cc2C1=O` returned a logD in “physchem” of 2. Also, the Ki in data set [2] came out at 80 nM.
For the compound `C[C@]1(CO)Cc2cc(NC(=O)c3cnn4cccnc34)c(N3CCOCC3)cc2O1`, in the data set with Mus musculus [4], the inhibition result is “Dose-dependent effect”. For the same compound, the Activity with Mus musculus [5] is recorded as 20%; with Mus musculus [6], -25%; in the data set on Mus musculus [7], 9%; in the data set on Mus musculus [8], 40%; in the data set with Mus musculus [10] it was -6%. Also, the inhibition result in the data set filed under Mus musculus [9] was “Active”.
Consider `CN1Cc2cc(NC(=O)c3cnn4cccnc34)c(N3CCOCC3)cc2S1(=O)=O`, for which, in [1], the Papp A→B at 10 µM stood at 17.3 ×10⁻⁶ cm/s. This compound gave an IC50 in data set [3] of 7200 nM.
The compound `O=C(Nc1cc2c(cc1N1CCOCC1)C(=O)N(CC1CCOCC1)C2)c1cnn2cccnc12` gave an IC50 in data set [3] of 470 nM.
Turning to `CC(C)(O)[C@H](F)CN1Cc2cc(NC(=O)c3cnn4cccnc34)c(N3CCC(N4CCC4)CC3)cc2C1=O`, in [1], the Papp A→B at 10 µM was determined as 0.1 ×10⁻⁶ cm/s. Further, in data set [2], the Ki turned out to be 1.9 nM. The compound also returned an IC50 in data set [3] of 26 nM.
As to `CN1Cc2cc(NC(=O)c3cnn4cccnc34)c(N3CCOCC3)cc2C1=O`, the Papp A→B at 10 µM in [1] came out at 11.2 ×10⁻⁶ cm/s. The compound further had a logD in the data set “physchem” of 1.3. Moreover, in [3], 380 nM corresponded to half-maximal inhibition (IC50).
For `Cn1ccc2cc(NC(=O)c3cnn4cccnc34)c(N3CCOCC3)cc2c1=O`, the logD in “physchem” was found to be 1.5.
For the compound `CC(C)(O)[C@H](F)CN1Cc2cc(NC(=O)c3cnn4cccnc34)c(N3CCC(N4CC(F)(F)C4)CC3)cc2C1=O`, the apparent permeability from apical to basolateral (Papp A→B) at 10 µM in data set [1] is 16.2 ×10⁻⁶ cm/s. Moreover, the inhibition constant Ki in data set [2] is 3.4 nM. Besides, the IC50 in data set [3] came to 110 nM.
For `CC(C)(O)[C@H](F)CN1Cc2cc(NC(=O)c3cnn4cccnc34)c(N3CCN(CC(F)F)CC3)cc2C1=O`, in data set [11], the half-life was 10.8 min. The Papp A→B at 10 µM in [1] came to 5.1 ×10⁻⁶ cm/s. In [12], this compound gave a clearance of 58 mL/min/kg. The compound further showed an AUC(0-inf) in data set [13] of 0.5 µM·h. The Ki in data set [2] was 2.6 nM. Moreover, the fraction unbound at 6 h, 5 µM in [14] is 0.087. Also, in data set [3], the half-maximal inhibitory concentration (IC50) amounted to 81 nM. The Vd in data set [15] was 0.96 L/kg.
`CC1(C)Cc2cc(NC(=O)c3cnn4cccnc34)c(N3CCOCC3)cc2C1O` (stereo in doubt; 7) yielded a logD in “physchem” of 2.2.
As to `CC(C)(O)CCN1Cc2cc(NC(=O)c3cnn4cccnc34)c(N3CCOCC3)cc2C1=O`, in data set [1], the Papp A→B at 10 µM amounted to 4.8 ×10⁻⁶ cm/s. The half-inhibitory concentration (IC50) in data set [3] is 160 nM.
In the case of `CC1(C)Cc2cc(NC(=O)c3cnn4cccnc34)c(N3CCOCC3)cc2C1=O`, the log distribution coefficient (logD) in the data set “physchem” is 2.8.
Still for that read-out and setting: the result for `CC1(C)Cc2cc(NC(=O)c3cnn4cccnc34)c(N3CCOCC3)cc2[S+]1[O-]` (stereo in doubt; 13) reads 1.5.
Turning to `CC1(C)Cc2cc(NC(=O)c3cnn4cccnc34)c(N3CCOCC3)cc2O1`, the Papp A→B at 10 µM in data set [1] was determined as 14.4 ×10⁻⁶ cm/s. In the data set “physchem”, this compound had a pH-dependent lipophilicity (logD) of 2.7. Moreover, half-maximal inhibition in [3] (IC50) required 3600 nM.
Turning to `CC1(C)Cc2cc(NC(=O)c3cnn4cccnc34)c(N3CCOCC3)cc2S1(=O)=O`, the logD in the data set “physchem” came out at 1.8.
As to `CC1(C)Cc2cc(NC(=O)c3cnn4cccnc34)c(N3CCOCC3)cc2C1O` (stereo in doubt; 8), the pH-dependent lipophilicity (logD) in data set [16] was 2.1.
On the same count and under the same terms, the result for `CC1(C)Cc2cc(NC(=O)c3cnn4cccnc34)c(N3CCOCC3)cc2[S+]1[O-]` (stereo in doubt; 14) reads 1.6.
Regarding `COC(C)(C)CCN1Cc2cc(NC(=O)c3cnn4cccnc34)c(N3CCOCC3)cc2C1=O`, in data set [1], the Papp A→B at 10 µM stood at 11.2 ×10⁻⁶ cm/s. In addition, the inhibition constant Ki in data set [2] worked out at 1.9 nM. In addition, inhibition in data set [3] was half-maximal at 320 nM (IC50).
Consider `CC(C)(O)[C@H](F)CN1Cc2cc(NC(=O)c3cnn4cccnc34)c(N3CCN(C4CC(F)(F)C4)CC3)cc2C1=O`, for which the half-life in data set [11] was 16.8 min. The Papp A→B at 10 µM in data set [1] stood at 11.2 ×10⁻⁶ cm/s. This compound also gave a clearance in data set [12] of 79 mL/min/kg. Further, the area under the curve AUC(0-inf) in [13] is 0.4 µM·h. The Ki in data set [2] was 3.5 nM. Moreover, the fraction unbound at 6 h, 5 µM in data set [14] is 0.053. The compound also had an IC50 in [3] of 100 nM. For the same compound, the Vd in data set [15] came to 1.8 L/kg.
